From ChEMBL document CHEMBL1146840, “Syntheses and radical scavenging activities of resveratrol derivatives” (Bioorg Med Chem Lett, 2004)

How the values were obtained:
[1] = Free radical scavenging activity of DPPH relative to resveratrol was determined
Procedure, shortened: (§1)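 Ethanolic DPPH (1.01×10^-4 M) plus sample (1:9 by volume), 30 min at room temperature, absorbance at 518 nm, decrease versus control. Triplicate, repeated at least three times. The relative value is the IC50 of resveratrol divided by the IC50 of the test compound.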

[2] = Free radical scavenging activity of DPPH expressed as percent polyphenol
[3] = Free radical scavenging activity of DPPH was determined
Procedure, shortened: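 DPPH bleaching assay: sample solution mixed 1:9 with ethanolic DPPH (1.01×10^-4 M), kept 30 min at room temperature, then A518 read and remaining DPPH calculated. Triplicate, repeated at least three times.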

[4] = Free radical scavenging activity of DPPH was determined; value taken from reference 11
[5] = Free radical scavenging activity of DPPH w.r.t. resveratrol was determined; procedure, shortened: as §1
[6] = Half life of the radiolabeled compound was determined; type: ADME

Relative IC50 [1]	Activity [2] [%]	IC50 [3] [µM]	IC50 [4] [µM]	Relative IC50 [5]	Structure (SMILES)	T1/2 [6] [h]
2.6	95.6	47.4	–	–	Oc1cc(O)cc(/C=C/c2ccc(O)c(CCF)c2)c1	–
3.66	–	–	20.2	–	Oc1cc(O)c2c(c1)O[C@H](c1ccc(O)c(O)c1)[C@@H](O)C2 [CIANIDANOL]	–
2.55	–	–	29	–	Oc1cc(O)cc(/C=C/c2ccc(O)c(O)c2)c1 [PICEATANNOL]	–
–	100	123	74	1	Oc1ccc(/C=C/c2cc(O)cc(O)c2)cc1 [RESVERATROL]	–
4.71	–	–	15.7	–	Oc1cc(O)c2c(c1)O[C@H](c1ccc(O)c(O)c1)[C@H](O)C2 [(-)-EPICATECHIN]	–
–	–	–	–	–	[18FH] [F-18]	1.83
0.37	–	–	200	–	OC[C@H]1O[C@@H](Oc2cc(O)cc(/C=C/c3ccc(O)cc3)c2)[C@H](O)[C@@H](O)[C@@H]1O [PICEID]	–
1.77	50.4	69.5	–	–	COc1cc(/C=C/c2ccc(O)c(CCF)c2)cc(OC)c1	–
2.42	–	–	30.6	–	OC[C@H]1O[C@@H](Oc2cc(O)cc(/C=C/c3ccc(O)c(O)c3)c2)[C@H](O)[C@@H](O)[C@@H]1O	–
2.41	98	51.2	–	–	Oc1cc(O)cc(/C=C/c2ccc(O)c(Br)c2)c1	–
1.68	88	73.4	–	–	Oc1cc(O)cc(/C=C/c2ccc(O)c(I)c2)c1	–
3.43	85.8	35.9	–	–	Oc1ccc(/C=C/c2cc(O)cc(O)c2Br)cc1	–
–	26.6	–	–	–	COc1ccc(/C=C/c2cc(OC)cc(OC)c2Br)cc1	–

Structure (SMILES)	Relative IC50 [1]	Activity [2] [%]	IC50 [3] [µM]	IC50 [4] [µM]	Relative IC50 [5]	T1/2 [6] [h]
Oc1ccc(/C=C/c2cc(O)c(I)c(O)c2)cc1	1.75	72	70.6	–	–	–
